The text below walks through data of ChEMBL document CHEMBL1135937, “Further studies on conformationally constrained tricyclic tropane analogues and their uptake inhibition at monoamine transporter sites: synthesis of (Z)-9-(substituted arylmethylene)-7-azatricyclo[4.3.1.0(3,7)]decanes as a novel class of serotonin transporter inhibitors” (J Med Chem, 2002).

Structures are written as SMILES.

In assay [1] the target is Sodium-dependent dopamine transporter (Rattus norvegicus, UniProt P23977). The assay can be described thus: Ability to inhibit high affinity reuptake of [3H]DA from dopamine transporter into nerve endings synaptosomes. It counts as subcellular, Brain. The essentials: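 Rat striatal P2 synaptosomes in modified KRH buffer (pH 7.4, with nialamide), preincubated with drug for 30 min at 4 °C, then 15 min at 37 °C. Uptake of [3H]DA (~5 nM final) ran for 5 min and was stopped by cold Na-free buffer and filtration. IC50 from six concentrations in triplicate; Ki by Cheng–Prusoff, 2–4 experiments.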
Sequence of Sodium-dependent dopamine transporter (P23977 whole entry): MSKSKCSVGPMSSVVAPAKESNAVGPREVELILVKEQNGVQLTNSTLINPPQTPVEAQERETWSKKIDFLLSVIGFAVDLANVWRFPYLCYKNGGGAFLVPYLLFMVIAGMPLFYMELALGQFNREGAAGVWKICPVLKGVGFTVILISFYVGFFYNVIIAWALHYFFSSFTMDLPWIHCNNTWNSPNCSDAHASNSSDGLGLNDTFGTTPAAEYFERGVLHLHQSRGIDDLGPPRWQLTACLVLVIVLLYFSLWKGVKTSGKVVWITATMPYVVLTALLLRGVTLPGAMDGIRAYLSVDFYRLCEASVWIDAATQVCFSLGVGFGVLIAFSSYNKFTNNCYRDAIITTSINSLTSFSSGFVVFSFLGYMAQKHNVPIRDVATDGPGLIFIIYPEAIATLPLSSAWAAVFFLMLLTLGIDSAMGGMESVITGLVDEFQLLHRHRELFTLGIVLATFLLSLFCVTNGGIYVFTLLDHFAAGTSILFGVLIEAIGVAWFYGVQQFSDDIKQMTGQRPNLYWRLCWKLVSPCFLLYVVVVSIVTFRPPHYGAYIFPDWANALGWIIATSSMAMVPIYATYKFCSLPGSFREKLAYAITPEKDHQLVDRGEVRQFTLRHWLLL

The target of assay [2] is Norepinephrine transporter (Rattus norvegicus, UniProt Q9WTR4). The assay can be described thus: Ability to inhibit high affinity reuptake of [3H]-NE (Norepinephrine transporter) into nerve ending synaptosomes prepared from brain regions. Format: subcellular.
Sequence of Norepinephrine transporter (Q9WTR4 whole entry): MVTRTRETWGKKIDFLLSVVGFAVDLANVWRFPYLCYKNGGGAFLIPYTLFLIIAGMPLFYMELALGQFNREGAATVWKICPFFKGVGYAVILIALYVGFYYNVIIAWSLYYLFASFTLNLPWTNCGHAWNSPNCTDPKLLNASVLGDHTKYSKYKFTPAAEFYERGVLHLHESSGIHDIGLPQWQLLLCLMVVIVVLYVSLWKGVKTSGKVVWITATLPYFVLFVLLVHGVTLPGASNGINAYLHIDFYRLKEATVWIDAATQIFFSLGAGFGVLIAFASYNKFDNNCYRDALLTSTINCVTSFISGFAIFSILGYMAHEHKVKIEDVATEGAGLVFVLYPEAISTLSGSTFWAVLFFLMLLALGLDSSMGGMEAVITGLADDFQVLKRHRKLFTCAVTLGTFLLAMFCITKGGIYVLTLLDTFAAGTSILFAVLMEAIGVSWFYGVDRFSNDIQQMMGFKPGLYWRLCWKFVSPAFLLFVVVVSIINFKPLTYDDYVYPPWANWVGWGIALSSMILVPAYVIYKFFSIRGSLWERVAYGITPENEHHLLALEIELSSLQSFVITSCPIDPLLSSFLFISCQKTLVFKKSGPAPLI
Assay [3] concerns the target Sodium-dependent serotonin transporter (Rattus norvegicus, UniProt P31652). The assay can be described thus: Inhibition of high affinity re-uptake of [3H]5-HT (serotonin) into nerve ending synaptosomes. It counts as subcellular, Brain. The essentials:
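Synaptosomes (P2) from rat midbrain in modified KRH buffer (pH 7.4, with nialamide), preincubated with drug for 30 min at 4 °C, then 15 min at 37 °C. [3H]5-HT (~5 nM final) uptake ran for 5 min, then filtration and scintillation counting. IC50 from six concentrations in triplicate; Ki by Cheng–Prusoff, 2–4 experiments.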

Assay [4] can be described thus: Uptake ratio Ki of dopamine relative to serotonin (5-HT) at monoamine transporter.
The nature of assay [5]: Uptake ratio Ki of norepinephrine relative to dopamine at monoamine transporter.
Assay [6] is described as follows: Uptake ratio Ki of norepinephrine relative to serotonin (5-HT) at monoamine transporter.

Sequence of Sodium-dependent serotonin transporter (P31652 whole entry): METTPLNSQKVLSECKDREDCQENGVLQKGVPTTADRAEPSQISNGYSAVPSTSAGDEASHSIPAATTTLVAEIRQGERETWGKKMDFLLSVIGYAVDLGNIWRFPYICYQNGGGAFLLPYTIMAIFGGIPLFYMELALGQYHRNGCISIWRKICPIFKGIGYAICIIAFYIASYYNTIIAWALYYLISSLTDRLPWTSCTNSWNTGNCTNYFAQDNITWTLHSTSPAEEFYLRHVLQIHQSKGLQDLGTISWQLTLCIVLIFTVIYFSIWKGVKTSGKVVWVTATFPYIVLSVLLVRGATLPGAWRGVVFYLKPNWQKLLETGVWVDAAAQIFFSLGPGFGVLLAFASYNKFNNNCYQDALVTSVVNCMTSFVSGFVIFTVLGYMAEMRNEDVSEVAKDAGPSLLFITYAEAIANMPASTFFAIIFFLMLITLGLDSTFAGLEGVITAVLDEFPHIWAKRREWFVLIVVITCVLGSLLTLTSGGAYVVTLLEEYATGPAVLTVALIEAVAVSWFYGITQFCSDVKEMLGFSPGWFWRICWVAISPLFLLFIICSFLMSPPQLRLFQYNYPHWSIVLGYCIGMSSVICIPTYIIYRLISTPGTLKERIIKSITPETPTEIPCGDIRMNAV

As to `CNC(=O)C1C2CC3CCC1N3C/C2=C\c1ccc(Cl)c(Cl)c1` (stereo not given), the Ki (in general, the equilibrium dissociation constant of an inhibitor or competing ligand from its target) in assay [1] was determined as 3780 nM; in assay [2], 417 nM; in assay [3] it was 29.8 nM. Besides, the Ratio in assay [4] worked out at 127; in assay [5], 0.11; in assay [6] it was 14.
Consider `CCC(=O)C1C2CC3CCC1N3C/C2=C\c1ccc(Cl)c(Cl)c1` (stereo not given), for which the Ki came to 6840 nM in assay [1], 651 nM in assay [2] and 2.2 nM in assay [3]. The Ratio was 3110 in assay [4], 0.1 in assay [5] and 296 in assay [6].
Consider `COC(=O)C1C2CC3CCC1N3C/C2=C\c1ccc(Cl)cc1` (stereo not given), for which the Ki in assay [1] stood at 853 nM; in assay [2] it was 208 nM; in assay [3], 34.3 nM. Moreover, the Ratio came to 24.8 in assay [4], 0.24 in assay [5] and 6 in assay [6].
As for `COC(=O)C1C2CC3CCC1N3C/C2=C\c1ccc(C)cc1` (stereo not given), the Ki in assay [1] stood at 649 nM; in assay [2], 146 nM; in assay [3], 15 nM. Besides, the Ratio in assay [4] amounted to 43.3; in assay [5] it was 0.22; in assay [6], 9.7.
`COC(=O)C1C2CC3CCC1N3C/C2=C\c1ccc(Cl)c(Cl)c1` (stereo not given): the Ki in assay [1] amounted to 1920 nM; in assay [2] it was 1000 nM; in assay [3], 20 nM. Also, the Ratio turned out to be 96 in assay [4], 0.52 in assay [5] and 50 in assay [6].
